The species entered for series [1] is Danio rerio. Kind of series: Neuroprotective activity against MPTP-induced tyrosine hydroxylase deficiency in zebrafish larval brain assessed as tyrosine hydroxylase viability in neuron at 100 uM after 48 hrs by immunofluorescence assay (reference value: 49.93 +/- 5.26%). The class given is functional.
Series [2] in a line: Binding affinity to MPP+ assessed as upfield shift resonance at 1.2 equivalents of compound by 1H NMR analysis.
Series [3] can be described thus: Binding affinity to MPP+ in PBS buffer solution at pH 7.4 by UV-vis titration method. Summed up: (§1)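 UV-vis titration in 0.01 M PBS, pH 7.4: host added in increasing amounts to the guest solution. Guest absorbance followed at 242 nm, plotted against host concentration and fitted by nonlinear least squares to a 1:1 model to give Ka.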
Series [4] can be described thus: Binding affinity to MPTP at 0.5 equivalents of compound by 1H NMR analysis.
The species entered for series [5] is Danio rerio. Description: Neuroprotective activity against MPTP-induced locomotion defeciency in zebrafish larvae assessed as swimming distance at 100 uM incubated for 5 days measured for 45 mins by automated video tracking system based method (reference value: 1368.76 +/- 404.62 cm). The class given is functional.
A short description of series [6]: Neurotoxicity in zebrafish larvae assessed as tyrosine hydroxylase viability in neuron at 100 uM after 48 hrs by immunofluorescence assay relative to control. The class given is organism-based, Danio rerio. Conditions: tyrosine hydroxylase-positive neurons, read-out: Activity.
The nature of series [7]: Binding affinity to MPTP assessed as upfield shift resonance at 1.2 equivalents of compound by 1H NMR analysis.
Series [8] is described as follows: Binding affinity to MPP+ by ESI-MS analysis.
Series [9] is described as follows: Binding affinity to MPTP by ESI-MS analysis.
The species named for series [10] is Danio rerio. Description: Neurotoxicity in zebrafish model of MPTP-induced tyrosine hydroxylase defeciency assessed as phenotypic changes at 100 uM after 48 hrs by immunofluorescence assay. The class given is organism-based. Conditions: in vivo.
The species entered for series [11] is Danio rerio. Description: Neurotoxicity in zebrafish larvae assessed as swimming distance at 100 uM incubated for 5 days measured for 45 mins by automated video tracking system based method (reference value: 3773.21 +/- 386.24 cm). The format is ADME, organism-based. The conditions noted are these: in vivo.
Series [12] is described as follows: Binding affinity to MPTP in PBS buffer solution at pH 7.4 by UV-vis titration method. In short, it runs like this: as §1

Each structure is given as a SMILES string. Calls of active or inactive are those of the source. The rule behind the calls is not given here. A value given as a limit tells only on which side of the number the result lay.

As for `O=C1N2CN3C(=O)N4CN5C(=O)N6CN7C(=O)N8CN9C(=O)N%10CN%11C(=O)N%12CN%13C(=O)N%14CN1[C@H]1[C@@H]2N2CN%15C(=O)N(CN%16C(=O)N(CN%17C(=O)N(CN%18C(=O)N(CN%19C(=O)N(CN%20C(=O)N(CN1C2=O)[C@H]%14[C@@H]%20%13)[C@H]%12[C@@H]%19%11)[C@H]%10[C@@H]%189)[C@H]8[C@@H]%177)[C@H]6[C@@H]%165)[C@H]4[C@@H]%153`, the Activity in the series listed under Danio rerio [1] was 79.44%; in the series filed under Danio rerio [5] it was 3487.02 cm; in series [7] it was less than 1 ppm; in the series filed under Danio rerio [10], “Non-toxic”; in the series filed under Danio rerio [11] it was 4167.89 cm. For the same compound, the outcome in series [2], in series [4], in [8] and in series [9] was Active. The Ka in series [3] came to 1.05 ×10⁵ /M; in [12] it was 4.8 ×10⁴ /M. The viability at 48 h, 100 µM in series [6] came out at 91%.

The record behind these values is ChEMBL document CHEMBL3769342, “Supramolecular Inhibition of Neurodegeneration by a Synthetic Receptor” (ACS Med Chem Lett, 2015).
